Test results: ChEMBL document CHEMBL3351600, “Sulfur, selenium and tellurium pseudopeptides: synthesis and biological evaluation” (Bioorg Med Chem, 2014)
pIC50: −log10 of the molar value.

Experiments:
SF-268 = test: Growth inhibition of human SF268 cells after 48 hrs; assay type: functional; details: SF-268, 48 h
How it was run: (§1)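 NCI-60 human tumour cell line panel screen run at the US National Cancer Institute under its standard cytotoxicity protocol. It covers leukaemia, NSCLC, colon, CNS, melanoma, ovarian, renal, prostate and breast lines. An initial single-dose test was followed by five-dose testing with 48 h compound exposure.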

ACHN = test: Growth inhibition of human ACHN cells after 48 hrs; assay type: functional; how it was run: as §1
786-0 = test: Growth inhibition of human 786-0 cells after 48 hrs; assay type: functional; details: 786-0, 48 h; how it was run: as §1
MCF7 [1] = test: Cytotoxicity against human MCF7 cells assessed as cell viability after 24 hrs incubation by MTT assay; assay type: functional, cell-based; details: MCF7, 24 h
How it was run: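 Cell lines came from DSMZ; primary human fibroblasts served as non-cancer controls. Cells were grown in medium with 10% FCS, seeded at 50,000 cells/ml, and grown 2 days at 37 °C, 10% CO2. Serial dilutions were then added for 24 h. MTT (final 0.5 mg/ml) was added for 2 h. Formazan was pelleted, PBS-washed, dissolved in isopropanol/0.4% HCl and read at 590 nm. Two parallel experiments were run. IC50 was taken as the concentration giving 50% of untreated-control absorbance.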

SK-MEL-28 = test: Growth inhibition of human SK-MEL-28 cells after 48 hrs; assay type: functional; details: SK-MEL-28, 48 h; how it was run: as §1
[2] = Growth inhibition of human RPMI8226 cells after 48 hrs; assay type: functional; details: RPMI-8226, 48 h; how it was run: as §1
DU-145 = test: Growth inhibition of human DU145 cells after 48 hrs; assay type: functional; details: DU-145, 48 h; how it was run: as §1
MDA-MB-435 = test: Growth inhibition of human MDA-MB-435 cells after 48 hrs; assay type: functional; details: MDA-MB-435, 48 h; how it was run: as §1
MCF7 [3] = test: Growth inhibition of human MCF7 cells after 48 hrs; assay type: functional; details: MCF7, 48 h; how it was run: as §1
[4] = Growth inhibition of human OVCAR8 cells after 48 hrs; assay type: functional; details: OVCAR-8, 48 h; how it was run: as §1
[5] = Octanol-water partition coefficient, log P of the compound by HPLC analysis; assay type: physicochemical
How it was run: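 Lipophilicity was measured by reversed-phase HPLC on a Nucleosil C18 column with isocratic water/methanol (3:1) at 0.5 ml/min and UV detection at 230 and 245 nm. Dead time was set with thiourea (t0 0.728 min). Retention factor was k = (tR − t0)/t0, and log P came from a calibration against at least six reference compounds.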

[6] = Growth inhibition of human RXF393 cells after 48 hrs; assay type: functional; details: RXF 393, 48 h; how it was run: as §1
[7] = Growth inhibition of human LOXIMVI cells after 48 hrs; assay type: functional; details: LOX IMVI; how it was run: as §1
[8] = Growth inhibition of human BT549 cells after 48 hrs; assay type: functional; details: BT-549, 48 h; how it was run: as §1
SK-MEL-5 = test: Growth inhibition of human SK-MEL-5 cells after 48 hrs; assay type: functional; details: SK-MEL-5, 48 h
How it was run: (§2)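 Run by the NCI 58-cell-line screen under its standard cytotoxicity protocol. Compounds were first tested at a single dose, then at five doses. Cells were exposed to compound for 48 h.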

[9] = Growth inhibition of human EKVX cells after 48 hrs; assay type: functional; how it was run: as §1
Staphylococcus aureus = test: Antimicrobial activity against Staphylococcus aureus assessed as inhibition at 20 ug/6 mm disk after 1 to 2 days by agar diffusion assay; assay type: functional
How it was run: (§3)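 Standard agar diffusion: 6-mm paper disks loaded with 20 µg of compound were placed on inoculated plates. Inhibition-zone diameter (mm) was read after 1 and 2 days of growth.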

[10] = Growth inhibition of human SF539 cells after 48 hrs; assay type: functional; details: SF-539, 48 h; how it was run: as §1
[11] = Growth inhibition of human NCI-ADR-RES cells after 48 hrs; assay type: functional; how it was run: as §1
Malme-3M = test: Growth inhibition of human MALME-3M cells after 48 hrs; assay type: functional; how it was run: as §1
Saccharomyces cerevisiae = test: Antimicrobial activity against Saccharomyces cerevisiae assessed as inhibition at 20 ug/6 mm disk after 1 to 2 days by agar diffusion assay; assay type: functional; how it was run: as §3
KM12 = test: Growth inhibition of human KM12 cells after 48 hrs; assay type: functional; details: KM12, 48 h; how it was run: as §1
SNB-19 = test: Growth inhibition of human SNB19 cells after 48 hrs; assay type: functional; details: SNB-19, 48 h; how it was run: as §2
[12] = Growth inhibition of human MOLT4 cells after 48 hrs; assay type: functional; details: MOLT-4, 48 h; how it was run: as §1
Escherichia coli = test: Antimicrobial activity against Escherichia coli tolC assessed as inhibition at 20 ug/6 mm disk after 1 to 2 days by agar diffusion assay; assay type: functional; how it was run: as §3
CAKI-1 = test: Growth inhibition of human CAKI-1 cells after 48 hrs; assay type: functional; details: CAKI-1, 48 h; how it was run: as §1
SNB-75 = test: Growth inhibition of human SNB75 cells after 48 hrs; assay type: functional; details: SNB-75, 48 h; how it was run: as §2
SK-OV-3 = test: Growth inhibition of human SKOV3 cells after 48 hrs; assay type: functional; details: SK-OV-3, 48 h; how it was run: as §2
[13] = Growth inhibition of human Hs 578T cells after 48 hrs; assay type: functional; how it was run: as §1
HT-29 = test: Growth inhibition of human HT-29 cells after 48 hrs; assay type: functional; details: HT-29, 48 h; how it was run: as §1
[14] = Growth inhibition of human OVCAR4 cells after 48 hrs; assay type: functional; details: OVCAR-4, 48 h; how it was run: as §1
T47D = test: Growth inhibition of human T47D cells after 48 hrs; assay type: functional; how it was run: as §2
[15] = read-out: pLC50 (the source's name) (converted)

In the case of CC1=C(SCCC(=O)OCC(=O)NCCC[Te]c2ccccc2)C(=O)c2ccccc2C1=O, the GI50 (SF-268) was 3.02 µM, the CC50 (SF-268; [15]) was 37.2 µM and the TGI (SF-268; read-out: pTGI (converted)) was 9.55 µM. It also gave a GI50 (ACHN) of 2.82 µM, an LC50 (ACHN) of 40.7 µM and a TGI (ACHN; read-out: pTGI (converted)) of 11 µM. For the same compound, the GI50 (786-0) was 2.69 µM, the LC50 (786-0) was 29.5 µM and the TGI (786-0; read-out: pTGI (converted)) was 8.32 µM. The pIC50 (MCF7 [1]) was 4.92, the GI50 (SK-MEL-28) was 2.29 µM and the CC50 (SK-MEL-28; [15]) was 17.8 µM. It also gave a TGI (SK-MEL-28; read-out: pTGI (converted)) of 5.5 µM, a GI50 [2] of 2.57 µM and a CC50 [2, 15] greater than 100 µM. For the same compound, the TGI ([2]; read-out: pTGI (converted)) was 9.33 µM, the GI50 (DU-145) was 3.31 µM and the LC50 (DU-145) was 33.9 µM. It also gave a TGI (DU-145; read-out: pTGI (converted)) of 9.12 µM, a GI50 (MDA-MB-435) of 4.27 µM and a CC50 (MDA-MB-435; [15]) of 57.5 µM. For the same compound, the TGI (MDA-MB-435; read-out: pTGI (converted)) was 15.8 µM, the GI50 (MCF7 [3]) was 2.95 µM and the LC50 (concentration killing 50% of cells) (MCF7 [3]) was 57.5 µM. For the same compound, the TGI (MCF7 [3]; read-out: pTGI (converted)) was 12.3 µM, the GI50 [4] was 2.75 µM and the LC50 [4] was 51.3 µM. The TGI ([4]; read-out: pTGI (converted)) was 11.5 µM, the logP [5] was 3.8 and the GI50 [6] was 1.74 µM. For the same compound, the LC50 [6] was 12.9 µM, the TGI ([6]; read-out: pTGI (converted)) was 4.37 µM and the GI50 [7] was 2.14 µM. The LC50 [7] was 75.9 µM, the TGI ([7]; read-out: pTGI (converted)) was 5.37 µM and the GI50 [8] was 1.66 µM. For the same compound, the LC50 (concentration killing 50% of cells) [8] was 9.77 µM, the TGI ([8]; read-out: pTGI (converted)) was 4.07 µM and the GI50 (SK-MEL-5) was 1.29 µM. The CC50 (SK-MEL-5; [15]) was 5.25 µM, the TGI (SK-MEL-5; read-out: pTGI (converted)) was 2.63 µM and the GI50 [9] was 1.12 µM. The CC50 [9, 15] was 53.7 µM, the TGI ([9]; read-out: pTGI (converted)) was 10.5 µM and the “diameter of the inhibition zone (DIZ)” value (Staphylococcus aureus) was 13 mm. For the same compound, the GI50 [10] was 2.09 µM, the CC50 [10, 15] was 27.5 µM and the TGI ([10]; read-out: pTGI (converted)) was 6.61 µM. It also gave a GI50 [11] of 2.69 µM, an LC50 [11] of 55 µM and a TGI ([11]; read-out: pTGI (converted)) of 10.2 µM. It also gave a GI50 (Malme-3M) of 2.19 µM, a CC50 (Malme-3M; [15]) of 25.7 µM and a TGI (Malme-3M; read-out: pTGI (converted)) of 6.03 µM. The “diameter of the inhibition zone (DIZ)” value (Saccharomyces cerevisiae) was 0 mm, the GI50 (KM12) was 3.63 µM and the CC50 (KM12; [15]) was 52.5 µM. The TGI (KM12; read-out: pTGI (converted)) was 12.6 µM, the GI50 (SNB-19) was 2.63 µM and the CC50 (SNB-19; [15]) was 42.7 µM. For the same compound, the TGI (SNB-19; read-out: pTGI (converted)) was 10.2 µM, the GI50 [12] was 3.16 µM and the CC50 [12, 15] was greater than 100 µM. For the same compound, the TGI ([12]; read-out: pTGI (converted)) was 9.77 µM, the “diameter of the inhibition zone (DIZ)” value (Escherichia coli) was 11 mm and the GI50 (CAKI-1) was 2.95 µM. The LC50 (CAKI-1) was 39.8 µM, the TGI (CAKI-1; read-out: pTGI (converted)) was 11.2 µM and the GI50 (SNB-75) was 1.48 µM. It also gave a CC50 (SNB-75; [15]) of 24.5 µM, a TGI (SNB-75; read-out: pTGI (converted)) of 5.89 µM and a GI50 (SK-OV-3) of 1.74 µM. It also gave a CC50 (SK-OV-3; [15]) of 12.3 µM, a TGI (SK-OV-3; read-out: pTGI (converted)) of 4.37 µM and a GI50 [13] of 2.82 µM. The LC50 [13] was greater than 100 µM, the TGI ([13]; read-out: pTGI (converted)) was greater than 100 µM and the GI50 (HT-29) was 3.31 µM. The CC50 (HT-29; [15]) was greater than 100 µM, the TGI (HT-29; read-out: pTGI (converted)) was 11 µM and the GI50 [14] was 2.14 µM. The LC50 [14] was 29.5 µM, the TGI ([14]; read-out: pTGI (converted)) was 7.41 µM and the GI50 (T47D) was 2 µM. It also gave an LC50 (T47D) greater than 100 µM and a TGI (T47D; read-out: pTGI (converted)) of 5.75 µM.
